Assay results of several laboratories.
Compare with care: the assays were run in different laboratories. Converted amounts (≈) assume the structure as drawn.

`CN1CCN(c2ncc(-c3ccc4c(Nc5ncccn5)cnnc4c3)cn2)CC1` gave an EC50 of > 10 µM (Trypanosoma cruzi; parasite growth; C2C12; intracellular, amastigote).
With `O=C(NCc1cn(Cc2ccc(Br)cc2)nn1)Nc1ccccc1Br` the viability was 61.2% (Huh-7; cell growth or viability, CCK-8; 50 µM, 48 h).
With `COc1cc(C=O)ccc1OC1=C(Cl)C(=O)c2ccccc2C1=O` the MIC was 12 µg/mL (≈ 35 µM) (Alternaria alternata; microbial growth, broth dilution).
With `O=C(Nc1ccc(Cl)cc1)Nc1cccc(-c2cn(Cc3ccc(Cl)cc3)nn2)c1` the viability was 15.6% (Huh-7; cell growth or viability, CCK-8; 50 µM, 72 h).
For `COc1ccc(NC(=O)Nc2cccc(-c3cn(Cc4ccc(C)cc4)nn3)c2)cc1`, the IC50 was 19.3 µM (Huh-7; cell growth or viability, CCK-8; 72 h).
`O=C(Cn1ccnc1[N+](=O)[O-])NCc1ccccc1` gave an IC50 of 1.57 µg/mL (Trypanosoma cruzi; parasite growth; 72 h, epimastigote).
`CN1CCN(c2ccc(-c3ccc4c(Nc5cnccn5)cnnc4c3)cc2)CC1` gave an EC50 of > 10 µM (Trypanosoma cruzi; parasite growth; C2C12; intracellular, amastigote).
For `O=C(NCc1cn(Cc2ccc(Cl)cc2)nn1)Nc1ccc(Cl)cc1`, the viability was 65.7% (Huh-7; cell growth or viability, CCK-8; 50 µM, 48 h).
`COc1ccc(Nc2cnnc3cc(-c4cnc(N5CCCN(C)CC5)nc4)ccc23)cc1Cl` has an EC50 of 2 µM (Trypanosoma cruzi; parasite growth; C2C12; intracellular, amastigote).
With `COc1ccc(NC(=O)Nc2cccc(-c3cn(Cc4cccc(Cl)c4)nn3)c2)cc1` the viability was 65.5% (Huh-7; cell growth or viability, CCK-8; 50 µM, 48 h).
`O=C(NCc1cn(Cc2ccc(Cl)cc2)nn1)Nc1ccccc1Br` gave a viability of 65.6% (Huh-7; cell growth or viability, CCK-8; 50 µM, 72 h).
For `COc1ccc(Nc2cnnc3ccc(-c4ccc(N5CCN(C)CC5)cc4)cc23)nc1`, the EC50 was 1.7 µM (Trypanosoma cruzi; parasite growth; C2C12; intracellular, amastigote).
With `O=C(NCc1cn(Cc2cccc(Cl)c2)nn1)Nc1ccc(Cl)cc1` the viability was 82.2% (Huh-7; cell growth or viability, CCK-8; 50 µM, 72 h).
With `Cc1ccccc1Cn1cc(-c2cccc(NC(=O)Nc3ccc(F)cc3)c2)nn1` the viability was 46% (Huh-7; cell growth or viability, CCK-8; 50 µM, 48 h).
The EC50 of `Cc1ccc(Nc2cnnc3cc(-c4cnc(N5CCCN(C)CC5)nc4)ccc23)cn1` is reported as > 10 µM (Trypanosoma cruzi; parasite growth; C2C12; intracellular, amastigote).
`COc1ccc(NC(=O)Nc2cccc(-c3cn(Cc4ccc(Cl)cc4)nn3)c2)cc1` has an IC50 of 15.5 µM (Huh-7; cell growth or viability, CCK-8; 72 h).
`O=C(NCc1cn(Cc2ccc(Br)cc2)nn1)Nc1ccc(Cl)cc1` has a viability of 88.2% (Huh-7; cell growth or viability, CCK-8; 50 µM, 48 h).
The EC50 of `Cc1ccc(Nc2cnnc3ccc(-c4ccc(N5CCCN(C)CC5)cc4)cc23)cn1` is reported as 6.1 µM (Trypanosoma cruzi; parasite growth; C2C12; intracellular, amastigote).
With `COc1ccc(NC(=O)Nc2ccc(-c3cn(Cc4cccc(Cl)c4)nn3)cc2)cc1` the IC50 was > 50 µM (Huh-7; cell growth or viability, CCK-8; 72 h).
With `O=C(Nc1ccc(-c2cn(Cc3ccc(Cl)cc3)nn2)cc1)Nc1ccccc1Br` the viability was 87.2% (Huh-7; cell growth or viability, CCK-8; 50 µM, 72 h).
The viability of `COc1ccc(NC(=O)NCc2cn(Cc3ccc(Br)cc3)nn2)cc1` is reported as 86% (Huh-7; cell growth or viability, CCK-8; 50 µM, 72 h).
The EC50 of `CN1CCN(c2ccc(-c3ccc4nncc(Nc5ncccn5)c4c3)cc2)CC1` is reported as 7.9 µM (Trypanosoma cruzi; parasite growth; C2C12; intracellular, amastigote).
`O=C(Cn1ccnc1[N+](=O)[O-])NCc1ccccc1` has an IC50 of 2.23 µM (Trypanosoma cruzi; parasite growth; Vero, TULAHUEN; 72 h, intracellular, amastigote).
The IC50 of `COc1ccc(NC(=O)NCc2cn(Cc3ccc(C)cc3)nn2)cc1` is reported as > 50 µM (Huh-7; cell growth or viability, CCK-8; 72 h).
